Source: PubChem (several laboratories)
Compounds with a hit are over-represented: about 2.9% of the library has one in this group of screens.
Dynein cargo inh: dynein cargo transport inhibition | 3617.4 mouse cells, GR-EGFP nuclear translocation imaging; test concentration mostly 20 µM; stimulated with dexamethasone, 1 µM; active compounds read low | 220,000 compounds, 0.47% hits | z-score, hits read low | AID 1381;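 active = plate z-score of nuclear minus cytoplasmic receptor signal below a set negative limit, without overly bright fluorescence or cell loss, cut at about -3.5 in these data, passing the limit was not always enough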;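 note: z-score of nuclear minus cytoplasmic ring GR-EGFP intensity difference per well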
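Buffer or medium: tet-free, stripped-serum medium; reagent: dexamethasone at 1.0 µM final, 30 min; incubation: 48 h induction, 1 h compound, 30 min dex at 37 °C; measured by: formaldehyde fixation, Hoechst nuclear stain, 10x automated fluorescence imaging; read-out: nuclear-to-cytoplasmic GR-EGFP distribution per well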
B2AR ag: human beta-2 adrenergic receptor agonism by FAP; P07550; Am2.2-beta2AR cells, FAP receptor internalization, flow cytometry; response, % (test concentration not listed); 340,000 compounds, 0.43% hits;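 active = response above a set limit, near 3 SD of response in nonfluorescent compounds, cut at about 42% in these data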
MEKK2 mut-MEK5: signal of MEK5 binding to mutant human MEKK2 PB1 domain | bead flow cytometry, Alexa488-MEK5 binding to MEKK2 mutant | percent response, % at 10 µM | 290,000 compounds, 0.35% hits; in the data active = percent response above about 24%, passing the limit was not always enough
MEKK3 PB1 HTS: raises or lowers MEK5 binding to the human MEKK3 PB1 domain; Q99759; bead-based flow cytometry, Alexa488-MEK5 binding to MEKK3; actives lie on both sides; 0 = blocked by unlabeled MEK5, 100 = vehicle; binding response (% of control), % at 10 µM; 290,000 compounds, 1.4% hits;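 active = binding response more than 3 SD above or below the average of its plate-row segment, actives on both sides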;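 note: Alexa488 bead fluorescence after subtracting the streptavidin-only scavenger bead signal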
Target sequence (Q99759 whole entry, looked up, the tested form may be a part): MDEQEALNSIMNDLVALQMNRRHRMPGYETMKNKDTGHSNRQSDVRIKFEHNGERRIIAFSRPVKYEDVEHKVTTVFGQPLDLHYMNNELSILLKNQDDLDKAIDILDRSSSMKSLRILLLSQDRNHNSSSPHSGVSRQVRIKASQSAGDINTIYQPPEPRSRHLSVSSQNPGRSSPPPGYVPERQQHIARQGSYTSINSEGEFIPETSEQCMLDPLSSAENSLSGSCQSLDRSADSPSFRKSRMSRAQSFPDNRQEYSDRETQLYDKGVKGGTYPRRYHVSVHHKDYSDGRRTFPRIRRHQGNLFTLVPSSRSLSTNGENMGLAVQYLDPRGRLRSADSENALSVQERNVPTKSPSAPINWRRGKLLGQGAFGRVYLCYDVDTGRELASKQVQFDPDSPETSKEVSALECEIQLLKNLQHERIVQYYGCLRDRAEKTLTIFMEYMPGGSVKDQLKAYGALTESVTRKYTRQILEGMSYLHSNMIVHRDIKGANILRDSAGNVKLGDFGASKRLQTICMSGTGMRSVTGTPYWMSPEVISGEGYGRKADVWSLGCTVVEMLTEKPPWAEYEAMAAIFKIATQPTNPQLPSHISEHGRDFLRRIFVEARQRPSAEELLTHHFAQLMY
MEKK2 WT-MEK5: raises or lowers MEK5 binding to wildtype human MEKK2 PB1 domain | binding response (% of control), % at 10 µM | Q9Y2U5 | 290,000 compounds, 1.1% hits | bead flow cytometry, Alexa488-MEK5 binding to MEKK2 WT; actives lie on both sides | AID 1531; in the data active = binding response below about 67% or above about 130%
ATG4B inh: blocks human ATG4B protease cleavage of LC3 substrate. ATG4B cleavage of LC3-PLA2, NBD-HPC fluorescence, 1 h. inhibition, % at 8.33 µM. 340,000 compounds, 0.51% hits. AID 504462; in the data active = inhibition above about 40%
PLA2 counter: counter-screen for ATG4B inhibitors: human phospholipase A2; AID 588402; shares compounds with ATG4B inh; 1,600 compounds, 66% hits; inhibition, % at 8.33 µM; purified PLA2, NBD-C6-HPC fluorescence, 45 min; in the data active = inhibition above about 50%
An asterisk follows results filed as active.

Results for COc1ccc(C(=O)N(Cc2ccco2)Cc2cccs2)c(O)c1 ?
Dynein cargo inh: 0.44; B2AR ag: 2; MEKK2 mut-MEK5: -1; MEKK3 PB1 HTS: 101; MEKK2 WT-MEK5: 100; ATG4B inh: 4

Results for Cn1c(SCC(=O)N/N=C/c2cccs2)nc2ccccc21 ?
Dynein cargo inh: 0.69; B2AR ag: -5; MEKK2 mut-MEK5: 0; MEKK3 PB1 HTS: 95; MEKK2 WT-MEK5: 102; ATG4B inh: -6

Results for O=C(Cc1ccsc1)NCc1ccccc1F ?
B2AR ag: 2; MEKK2 mut-MEK5: 0; MEKK3 PB1 HTS: 99; MEKK2 WT-MEK5: 98; ATG4B inh: 3

Results for CC(NC(=O)CN(c1cccc(C(F)(F)F)c1)S(=O)(=O)c1ccc(Cl)c([N+](=O)[O-])c1)c1ccccc1 (stereo not drawn) ?
Dynein cargo inh: -1.6; B2AR ag: 19; MEKK2 mut-MEK5: 3; MEKK3 PB1 HTS: 103; MEKK2 WT-MEK5: 105; ATG4B inh: 6

How did CC(NC(=O)/C=C/c1ccccc1[N+](=O)[O-])C1CC2CCC1C2 (stereo not drawn) do in these assays?
B2AR ag: -9; MEKK2 mut-MEK5: 6; MEKK3 PB1 HTS: 101; MEKK2 WT-MEK5: 102; ATG4B inh: 4

What do the screens show for `CCOc1ccc(C(=O)Nc2cc(NC(=O)c3ccc(OCC)c(Cl)c3)cc(C(=O)O)c2)cc1Cl`?
Dynein cargo inh: 0.14; B2AR ag: -10; MEKK2 mut-MEK5: -10; MEKK3 PB1 HTS: 103; MEKK2 WT-MEK5: 88; ATG4B inh: 48*; PLA2 counter: 60*

How did c1ccc(C2=Nc3c(ccc4ccccc34)C(c3ccncc3)=NN2)cc1 do in these assays?
Dynein cargo inh: 0.14; B2AR ag: -5; MEKK2 mut-MEK5: -7; MEKK3 PB1 HTS: 91; MEKK2 WT-MEK5: 94; ATG4B inh: 47*; PLA2 counter: 71*

What do the screens show for `Cn1nccc1C(=O)Oc1cccc(/C=N/NC(=O)c2ccccc2O)c1`?
Dynein cargo inh: -0.55; B2AR ag: 5; MEKK2 mut-MEK5: -1; MEKK3 PB1 HTS: 101; MEKK2 WT-MEK5: 96; ATG4B inh: 2

What do the screens show for `COc1ccccc1/C=C/C(=O)OC(C)CN1CCCCC1` (stereo not drawn)?
B2AR ag: -3; MEKK2 mut-MEK5: 6; MEKK3 PB1 HTS: 106; MEKK2 WT-MEK5: 104; ATG4B inh: 3

Results for CN(Cc1ccco1)S(=O)(=O)c1nnc(NC(=O)c2ccccc2Cl)s1 ?
B2AR ag: 2; MEKK2 mut-MEK5: -2; MEKK3 PB1 HTS: 99; MEKK2 WT-MEK5: 98; ATG4B inh: 9

How did NC(=O)CSc1nnc(COc2ccccc2)n1CCc1ccccc1 do in these assays?
Dynein cargo inh: 0.027; B2AR ag: -15; MEKK2 mut-MEK5: 5; MEKK3 PB1 HTS: 101; MEKK2 WT-MEK5: 101; ATG4B inh: 54*; PLA2 counter: 46

How did O=C(NCCCNC(=O)c1ccccc1)c1ccccc1 do in these assays?
B2AR ag: 6; ATG4B inh: 11

How did COCCNc1nc(SCc2ccccc2)nc2sc3c(c12)CCC3 do in these assays?
Dynein cargo inh: 0.56; B2AR ag: -2; MEKK2 mut-MEK5: 0; MEKK3 PB1 HTS: 106; MEKK2 WT-MEK5: 106; ATG4B inh: 46*; PLA2 counter: 60*

What do the screens show for `Cc1ccccc1CSc1nnc(-c2ccco2)n1Cc1ccco1`?
Dynein cargo inh: -0.96; B2AR ag: -5; MEKK2 mut-MEK5: 5; MEKK3 PB1 HTS: 107; MEKK2 WT-MEK5: 108; ATG4B inh: 53*; PLA2 counter: 52*

Results for CCOc1cc(-c2sc(Nc3ccccc3)n[n+]2-c2ccc(F)cc2)ccc1OC ?
B2AR ag: 1; MEKK2 mut-MEK5: 2; MEKK3 PB1 HTS: 102; MEKK2 WT-MEK5: 105; ATG4B inh: 0

Results for CCC(C)n1c(SCC(=O)N(CC)c2c(N)n(Cc3ccccc3)c(=O)[nH]c2=O)nc2ccccc2c1=O (stereo not drawn) ?
B2AR ag: -3; ATG4B inh: 6

Results for COc1ccc(/C=C2\SC(=S)N(CCCC(=O)NNC(=O)c3ccccc3O)C2=O)cc1 ?
Dynein cargo inh: 0.53; B2AR ag: 1; MEKK2 mut-MEK5: -9; MEKK3 PB1 HTS: 99; MEKK2 WT-MEK5: 96; ATG4B inh: 49*; PLA2 counter: -6

Results for COc1cc(O)c(C(CCN2CCCCC2)c2cc(OC)c(OC)c(OC)c2)c(OC)c1 (stereo not drawn) ?
Dynein cargo inh: -0.19; B2AR ag: 0; MEKK2 mut-MEK5: 3; MEKK3 PB1 HTS: 94; MEKK2 WT-MEK5: 90; ATG4B inh: -6

How did O=C1NC[C@H](Cc2ccccc2)N(CC2CCN(CC3CCCC3)CC2)C1=O do in these assays?
B2AR ag: 8

Results for Cc1cc(S(=O)(=O)N2CCN=C2c2ccccc2)c(C)cc1Cl ?
Dynein cargo inh: -0.3; B2AR ag: 5; MEKK2 mut-MEK5: -1; MEKK3 PB1 HTS: 100; MEKK2 WT-MEK5: 102; ATG4B inh: -1

What do the screens show for `Clc1ccc(/C=N/Nc2nnc(-c3ncc[nH]3)c3ccccc23)cc1`?
Dynein cargo inh: -0.97; B2AR ag: 2; MEKK2 mut-MEK5: 2; MEKK3 PB1 HTS: 104; MEKK2 WT-MEK5: 99; ATG4B inh: 79*; PLA2 counter: 82*

How did O=C(CCn1c2c(c3ccccc31)CCCC2)NNC(=O)c1ccc(Cl)c([N+](=O)[O-])c1 do in these assays?
Dynein cargo inh: 0.57; B2AR ag: 9; MEKK2 mut-MEK5: 7; MEKK3 PB1 HTS: 103; MEKK2 WT-MEK5: 105; ATG4B inh: 52*; PLA2 counter: 61*

Results for C/C=C/c1ccc(OCCOc2cc(C=O)ccc2OC)c(OC)c1 ?
Dynein cargo inh: 1.3; B2AR ag: -2; MEKK2 mut-MEK5: 13; MEKK3 PB1 HTS: 104; MEKK2 WT-MEK5: 107; ATG4B inh: 47*; PLA2 counter: 48

How did C/C(CCc1oc2ccccc2c1-c1ccc(C)o1)=N/O do in these assays?
Dynein cargo inh: -1.1; B2AR ag: 8; MEKK2 mut-MEK5: -4; MEKK3 PB1 HTS: 101; MEKK2 WT-MEK5: 98; ATG4B inh: 61*; PLA2 counter: 64*

Results for CC(C)OC(=O)[C@H]1[C@H](c2ccc(Cl)cc2)[C@@](C#N)(C(N)=O)[C@@H]2C=CC(C(N)=O)=CN21 ?
Dynein cargo inh: -2.1; B2AR ag: -8; MEKK2 mut-MEK5: 1; MEKK3 PB1 HTS: 102; MEKK2 WT-MEK5: 102; ATG4B inh: 64*; PLA2 counter: 74*

How did O=C(CCc1ccccc1)Nc1cccc(S(=O)(=O)N2CCOCC2)c1 do in these assays?
B2AR ag: -8; ATG4B inh: -6
